From PubChem
Most compounds without a hit are left out; they make up all but 2.8% or so of the library.
NPY-Y1 antag: antagonists of human neuropeptide Y receptor Y1. 200,000 tested, 1% active. inhibition, % at 3.6 µM. P25929. HEK293-CNG Y1 cells, membrane potential fluorescence; NPY at EC95, then isoproterenol;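 active = inhibition above the campaign mean inhibition of all tested compounds plus 3 SD, cut at about 20% in these data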
Target sequence (P25929 whole entry, looked up): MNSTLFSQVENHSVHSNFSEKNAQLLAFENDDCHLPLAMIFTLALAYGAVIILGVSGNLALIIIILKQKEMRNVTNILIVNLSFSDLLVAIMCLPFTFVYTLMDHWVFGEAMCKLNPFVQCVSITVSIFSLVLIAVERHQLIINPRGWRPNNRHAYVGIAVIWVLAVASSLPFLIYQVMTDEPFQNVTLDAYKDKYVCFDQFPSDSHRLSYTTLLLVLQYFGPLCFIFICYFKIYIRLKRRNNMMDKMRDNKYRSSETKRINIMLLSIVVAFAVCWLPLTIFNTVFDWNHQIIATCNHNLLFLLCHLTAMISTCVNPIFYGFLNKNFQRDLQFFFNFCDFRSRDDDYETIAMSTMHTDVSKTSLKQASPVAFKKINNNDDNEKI
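Material: Y1- and CNG-channel-expressing HEK293 cells / Probe or stimulus: NPY 25 nM then isoproterenol 1 µM plus Ro 20-1724 25 µM / Doses: 3.6 µM single dose, DMSO 0.4% / Schedule: compound incubation 1 h at room temperature, readout 45 min post-stimulation / Signal: membrane potential fluorescence / Benchmarks: isoproterenol-only wells as full block versus NPY-plus-isoproterenol wells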
NPY-Y1 PAM-ag: human NPY-Y1 potentiation or agonism, primary screen; P25929; NPY-Y1 expressing cells, potentiator/agonist activation; 220,000 tested, 0.37% active; activation, % at 3.6 µM; AID 1304; in the data active = activation above about 33%, passing the limit was not always enough;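 note: cells stimulated with NPY at EC10 then isoproterenol at EC100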
EP2 mod: modulators of human EP2 prostaglandin E2 receptor; EP2-expressing cells, cAMP HTRF FRET, PGE2 co-stimulation; induction, % at 25 µM; 260,000 tested, 0.83% active; AID 940;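 active = compounds whose cAMP rise, as percent of the full-agonist control response, exceeds 60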;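 note: rat C6 glioma line stably carrying human EP2 under a CMV promoter; the protocol text gives 20 µM as final concentration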
EP2 antag: EP2 receptor (human) inhibition; P43116; C6 glioma cells expressing human EP2, cAMP TR-FRET; cells stimulated with saturating PGE2; inhibition, % at 25 µM; 260,000 tested, 0.52% active;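 active = percent inhibition above 40 after rounding to a whole number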;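 note: rat C6 glioma host cells with rolipram phosphodiesterase inhibitor present; the protocol text gives 20 µM as final concentration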
NPY Y2 blocker: blocks the human neuropeptide Y Y2 receptor | P49146 | NPY-Y2 expressing cells, antagonist mode | inhibition, % at 2.7 µM | 140,000 tested, 0.99% active; in the data active = inhibition above about 17%
NPY-Y2 PAM-ag: human NPY-Y2 potentiation or agonism, primary screen; P49146; cells expressing NPY-Y2, potentiator/agonist read-out; activation, % at 3.6 µM; 220,000 tested, 0.45% active; in the data active = activation above about 27%;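 note: cells stimulated with NPY near EC25 plus isoproterenol at EC100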
Hits are given with their value; - = inactive; . = no result given.

SMILES	NPY-Y1 antag	NPY-Y1 PAM-ag	EP2 mod	EP2 antag	NPY Y2 blocker	NPY-Y2 PAM-ag
COc1ccc(N2CCN(c3ncnc4c3[nH]c3ccccc34)CC2)cc1	-	-	-	54	-	-
COC(=O)c1cc2sccc2n1Cc1nc(-c2cccc(Cl)c2)oc1C	-	-	-	-	-	-
COC(=O)CSc1cc(SCC(=O)OC)c(C#N)c(SCC(=O)OC)c1	-	-	-	54.9	-	-
COc1ccc(S(=O)(=O)N(Cc2ccccc2)Cc2cc3cc(OC)c(OC)cc3[nH]c2=O)cc1	.	.	-	-	.	.
O=C(CN1CCOCC1)Nc1sc2c(c1C(=O)c1ccc(Cl)cc1)CCC2	.	.	62	-	.	.
Cc1cc2ccccn2c1C(=O)c1ccc(N/N=C/c2ccc(C(=O)O)cc2)c([N+](=O)[O-])c1	.	-	-	-	.	-
CCC(C)(C)n1nnnc1C(c1ccc(C)cc1)N1CCC(C)CC1 (centres undefined)	39	-	-	-	20	-
COC(=O)C(CCSC)NS(=O)(=O)c1ccc(Cl)cc1 (centres undefined)	-	-	-	-	.	-
COC1CCCC(C(=O)N2CCC(n3nc(-c4cccs4)ccc3=O)CC2)C1 (centres undefined)	.	.	-	.	.	.
Cc1nn(-c2ccccc2)c2[nH]c(=O)c(CNc3ccc(F)c(Cl)c3)cc12	.	.	-	-	.	.
Cc1cc(C)c2nc(SCC(=O)Nc3nc(C)c(C)s3)cc(C)c2c1	.	.	61.2	-	.	.
O=[N+]([O-])c1cccc(/C=C/c2nc3ccc([N+](=O)[O-])cc3[nH]2)c1	-	-	-	44	-	-
CCCSc1nc2sc3c(c2c(=O)n1CC)CCCC3	.	.	-	-	.	.
O=C(c1ccco1)N1c2ccccc2Sc2ccccc21	-	-	-	44.1	-	-
Cc1ccc(NC(=O)NC(=O)CN2C(=O)NC3(CCCCCCC3)C2=O)c(C)c1	-	40	-	-	-	-
CCN1CC=C2C(C#N)=C(N)C(C#N)(C#N)C(c3cccc(Cl)c3)C2C1 (centres undefined)	.	.	-	-	.	.
O=C(Nc1cc(Cl)ccc1N1CCOCC1)c1cc2ccccc2o1	.	.	81	-	.	.
CCOc1ccccc1C(=O)Nc1ccccc1C(N)=O	-	-	-	-	-	-
C/C(N[O-])=C(\C)[N+]([O-])=[Co].CC(=N\[O-])/C(C)=N/[O-].O[C@@H]1[CH-]CCCC1.c1ccncc1	.	.	-	43	.	.
CCOc1ccc(-n2c(-c3ccccc3)c[n+]3c2CCC3)cc1	-	-	-	-	.	-
COc1cccc(C2CN(c3ccc(F)cc3F)N=C2c2cccs2)c1OC (centres undefined)	-	-	-	.	-	-
Cc1ccc(OCCN2C(=O)C(=O)c3cc(C)ccc32)cc1	21.2	-	-	-	.	-
Cc1ccc2[nH]c(=O)c(CN(Cc3ccccc3)Cc3nnnn3C3CCCCC3)cc2c1	.	.	-	-	.	.
CCCC(c1nnnn1C(C)(C)CC)N(Cc1ccccc1)Cc1cc2c(C)cc(C)cc2[nH]c1=O (centres undefined)	.	.	-	-	.	.
CCN1c2ncccc2C(=O)NC12CCN(C(=O)c1c(C)noc1C)CC2	.	.	-	-	.	.
SMILES	NPY-Y1 antag	NPY-Y1 PAM-ag	EP2 mod	EP2 antag	NPY Y2 blocker	NPY-Y2 PAM-ag
O=C(O)[C@@H]1[C@H](C(=O)Nc2cccc3cccnc23)[C@@H]2CC[C@H]1O2	.	.	-	58	.	.
COC(=O)/C=C1/C(=O)N(C(C)=O)c2ccccc21	.	.	-	71	.	.
O=C(COC(=O)c1c2c(nc3ccccc13)CCCC2)Nc1ccc2c(c1)OCO2	20	-	-	-	17	-
COCCNc1c(-c2cc3cc(C)ccc3[nH]c2=O)nc2ccc(Cl)cn12	.	.	-	-	.	.
Cc1[nH]c2ccc(-c3nnc(SCC(=O)NCc4ccco4)n3Cc3ccccc3)cc2c1C	-	111.8	-	-	-	103.7
Cc1n[nH]c(C)c1CCNC(=O)Cn1nc(C)n2c(cc3sccc32)c1=O	.	.	-	.	.	.
CCN1c2ncccc2C(=O)NC12CCN(C(=O)c1cnn(CC)c1C)CC2	.	.	-	-	.	.
CCN1CCCC1CNc1c(Cc2ccccc2)c(C)nc2ncnn12 (centres undefined)	.	.	-	-	.	.
COc1ccc(C2(C(=O)NCc3ccccc3Cl)CCOCC2)cc1OC	-	-	-	-	.	-
CCOC(=O)c1c(-c2ccc(CC)cc2)csc1N	.	.	93.8	-	.	.
CCN1/C(=C/c2ccc3cc(OC)ccc3[n+]2CC)Sc2cc(NC(C)=O)ccc21	.	.	-	-	.	.
CCC(=O)N(Cc1cccs1)Cc1cc2c(C)cc(C)cc2n2nnnc12	.	.	-	-	.	.
